According to ChEMBL document CHEMBL4513216, “Probing the Open Global Health Chemical Diversity Library for Multistage-Active Starting Points for Next-Generation Antimalarials” (ACS Infect Dis, 2020):

Experiment: Toxicity liver stage against HepG2, at 10uM
Format: cell-based
Design: test concentration 10 uM, cell line HepG2-A16-CD81EGFP
Settings: human, HepG2-A16-CD81EGFP cells; read-out: INHIBITION
In short: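 Uninfected HepG2-A16-CD81EGFP cells, 3 × 10^3 per well, 1536-well, plated on prespotted compound at 10 μM final, parasite-free screening media added to match infected plates; puromycin 10 μM positive, DMSO 0.5% negative; run in parallel with 48 h PbLuc assay at 37 °C, 5% CO2; viability by CellTiter-Glo luminescence, normalized to controls.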

Structure (SMILES) | cytotoxicity at 10 µM [%]
O=C(NCCCn1cccn1)C1CCC(=O)N(Cc2ccccc2F)C1 (stereo unspecified) | -3.75
CC(O)CNCc1ccccc1C(F)(F)F (stereo unspecified) | -3.3
CC(C)CCNC(=O)Cc1cnc(-n2cccc2)s1 | -2.49
CC(C)(C)C1SCC(=O)Nc2c1c(O)nn2C1CCCCC1 (stereo unspecified) | -16.7
COCCn1cc(CC(=O)Nc2c(C)nn(C)c2C)c2ccccc21 | 1.18
Cc1csc(NC(=O)Cn2nc(C)ccc2=O)n1 | -5.7
Cc1ccc(NC(=O)Nc2cnc(N3CCN(C)CC3)nc2)cc1 | -15.4
COCCN1C(=O)C2(CCC(C(=O)Nc3ccccn3)CC2)N=C1C (stereo unspecified) | 10.7
CN1C(=O)CC(c2cnn(C)c2)C12CCN(C(=O)c1ccc[nH]1)CC2 (stereo unspecified) | 6.74
c1cc(CNCC2Cn3nncc3CO2)cs1 (stereo unspecified) | 6.13
COCc1nc2c(o1)CN(C(=O)NCc1ccccc1)C2 | 10.6
CC(=O)N1CC2(CCN(C(=O)N(C)C)CC2)c2cc(C)ccc21 | 7.7
COC1CC2(CCN(Cc3ccc4c(c3)OCO4)CC2)C1 | 3.07
O=C1CC(c2ccccc2)C2(CCN(Cc3ccccn3)CC2)N1 (stereo unspecified) | 3.91
CCC1CCCCN1C(=O)Cn1nc(-c2cc(C)oc2C)cc(N)c1=O (stereo unspecified) | 2.44
CC(=O)N1CCC(c2n[nH]cc2-c2ccnc(N)c2)C1 (stereo unspecified) | 0.355
Cn1nc(C2CNCCO2)cc1CCOc1cccc(C(F)(F)F)c1 (stereo unspecified) | -1.02
Nc1nccc(C2CCCN2CCc2ccccc2)n1 (stereo unspecified) | 3.38
CCn1cc(S(=O)(=O)NCC2(N3CCOCC3)CCCCC2)c(C)n1 | -27.5
CN(C)c1ncccc1CN1CCOC(C(=O)Nc2ccccc2)C1 (stereo unspecified) | -29.7
Cc1ccc(CN2CC[C@H](O)[C@@H](n3ccc(=O)[nH]c3=O)CC2)cc1 | -22.8
CC(C)N1CCCC(CCCc2ccccn2)(C(=O)O)C1 (stereo unspecified) | 2.6
CC(C)NC(=O)N1CCN(c2ccc(Cl)nn2)C(=O)C1 | 5.01

Structure (SMILES) | cytotoxicity at 10 µM [%]
O=C(c1cccnc1)N1CCC2(CNS(=O)(=O)c3cnccc3O2)C1 (stereo unspecified) | 15.7
O=C(C[S+]([O-])Cc1csc(C2CCCC2)n1)Nc1ccccc1 (stereo unspecified) | -42.3
Cc1ccc(C(=O)N2CCCC(N(C)C(=O)OC(C)(C)C)C2)o1 (stereo unspecified) | -54
CS(=O)(=O)c1cc(C(=O)NS(=O)(=O)Cc2ccc(F)cc2)ccc1Cl | -3.38
O=C(c1ccccc1F)N(CCCO)S(=O)(=O)c1cccs1 | 4.95
CC(C)(C)c1ncc(CNCC2CN(C3CC3)CCO2)s1 (stereo unspecified) | 0.948
Cc1cc(N(Cc2cccnc2)C2CC2)n2nc(C(F)(F)F)nc2n1 | -1.95
CC(C)CC(N)C1=NC(=C2N=CN=N2)NO1 (stereo unspecified) | 10.6
COc1ccc(C2CCN(Cc3cscn3)CC2)cc1 | -0.243
COc1ccc(-c2nnc(C(C)N3CCOCC3)o2)cc1 (stereo unspecified) | -10.4
CCCNC(=O)CN(C)C1CCN(c2ccc(Cl)cc2)CC1 | 1.41
CCCN(CCC)C(=O)CN1CCCC1C(=O)N(C)C (stereo unspecified) | 7.42
COC(=O)C(CNC(=O)Nc1nncs1)Cc1ccc(F)cc1 (stereo unspecified) | 0.571
O=C(CN(Cc1cccs1)c1ccc(F)cc1)NC1CCOCC1 | 13.5
N#Cc1ccc(CCC(=O)N2CCC(CN3CCOCC3)CC2)cc1 | -4.97
NC(=O)N1CCCC(C(=O)Nc2cccc(Cl)c2)C1 (stereo unspecified) | 8.16
CCn1nc2c(cc1=O)CN(c1nc3ccccc3s1)CC2 | 7.5
CC(C)Cc1noc(CC2CCS(=O)(=O)C2)n1 (stereo unspecified) | 3.03
CCSCCC(=O)NCCn1nc2ccccn2c1=O | -9.53
CC(C)c1ncc2c(n1)CN(Cc1cccc3c1OCCO3)CC2 | -4.34
CCC(CC)c1cc(CNC(=O)N2CCC[C@@H]2CO)on1 | -5.16
CCC(CC)NC(=O)CN1CCN(C(=O)N(C)C)CC1 | -3.7
Cc1nn(C)c(C)c1NC(=O)CNc1cc(C(F)(F)F)ccc1F | 13.4

Structure (SMILES) | cytotoxicity at 10 µM [%]
Cc1nn(C)c(C)c1CCC(=O)OCC(=O)N1CCc2sccc2C1 | 0.927
Cc1nn(C)c(C)c1C(=O)NCc1cccnc1OC1CCCC1 | -0.171
Cc1noc(C)c1CC(=O)Nc1ccn(CC(N)=O)n1 | 9.86
CCc1nc(CC)n(CC(=O)NCc2ccccc2C)n1 | 15.2
CC(c1cccc(Cl)c1)N(C)CCS(=O)(=O)CCC(N)=O (stereo unspecified) | -45.8
CC(C)Sc1ccc(C(C)NC(=O)Cn2cccnc2=O)cc1 (stereo unspecified) | 16.8
CCS(=O)(=O)N1Cc2nccn2CC(Cn2cccn2)C1 (stereo unspecified) | 10.7
CC(=O)N1CCC2(CC1)CN(CC1CC1)c1ccc(F)cc12 | -113
CC(=O)N1CCO[C@@H]2CN(S(=O)(=O)C3CC3)CC[C@@H]2C1 | -112
CCO[C@@H]1CCN(C(=O)c2cscn2)[C@@H]1Cc1cnn(C)c1 | 4.84
CC(C)Cn1cncc1CNC1CCSC1 (stereo unspecified) | -2.34
COc1ccccc1CC(=O)N(CCN1CCOCC1)Cc1ccco1 | 2.91
COC1CCN(S(=O)(=O)N2C[C@H](c3ccccc3)[C@@H](N)C2)CC1 | 11.8
Cc1nc(CN2CCC3(CCCO3)CCC2=O)no1 (stereo unspecified) | -0.452
O=c1c2sccc2ncn1Cc1cc(C2CC2)[nH]n1 | 0.463
Cc1cc(C)c(C(=O)NC(c2nnc3n2CCNCC3)C(C)C)c(C)c1 (stereo unspecified) | -7.01
Cc1nn(C)c2nc(N3CCN(Cc4nccn4C)CC3)sc12 | -4.66
CC(c1ccccn1)N(C)Cc1ccc(-n2ccnc2)cc1 (stereo unspecified) | -0.452
Cc1cc(N2CCCN(c3nc(C)nc(C)c3C)CC2)ccn1 | -13.1
Cc1cc(C)cc(CN2CCN(Cc3ccc4nonc4c3)CC2=O)c1 | 0.403
COc1ccc2c(C)nc(N3C[C@@H](C)O[C@@H](C)C3)nc2c1 | 6.77
Cn1c(Cn2ncc(N3CCCC3)cc2=O)nc2ccccc21 | 5.65
CN(CCCc1cnn(C)c1)C(=O)C1CCCN(C2CCCC2)C1 (stereo unspecified) | -7.17

Structure (SMILES) | cytotoxicity at 10 µM [%]
CCn1nc(C(C)C)cc1C(=O)NCc1nc2ccc(OC)cc2[nH]1 | 4.28
CCC(CO)N(Cc1ccsc1)Cc1ccccc1C#N (stereo unspecified) | 9.64
CCN(CC)CCc1nc2c([nH]1)CC(c1ccc(Cl)cc1)CNC2=O (stereo unspecified) | -58.9
COCC(=O)N(Cc1cccnc1)CC1CCCN(C2CCCCC2)C1 (stereo unspecified) | 1.72
O=C(NCc1cccnc1)C1CN(c2cnc3ccccc3n2)CCN1 (stereo unspecified) | -48.9
CC(=O)N[C@@H]1CN(Cc2oc3ccccc3c2C)C[C@H]1c1ccc(C)o1 | -12.3
C/C(=C\c1ccco1)CN(C)C(C)c1ccccn1 (stereo unspecified) | -3.49
CN1CC(c2ccccc2)CC12CCN(C(=O)c1ccc(Cl)cc1)CC2 (stereo unspecified) | -2.72
CN(CCNc1ncc2c(n1)CCN2c1ccccc1)S(C)(=O)=O | 0.557
Cc1nc(NC(=O)N2CCCC(N(C)C)C2)nn1C (stereo unspecified) | -9.4
COc1ccccc1OCc1cc(C(=O)N2CCN(C(C)=O)CC2)n[nH]1 | -2.59
CC(C)N1CCC(NCc2cccnc2N(C)Cc2ccccc2)CC1 | 21
Cc1nc(C2CCN(C(=O)c3ccc(=O)n(C)c3)CC2)c2sccn12 | -5.38
Cn1cc(CCNCc2cc(Br)c3c(c2)OCO3)cn1 | -18
Cc1cc(C)n(CC2CCCN2Cc2nc(N)c3ccccc3n2)n1 (stereo unspecified) | -11.7
Cc1cnn(CC2CCCN2Cc2noc(C3CC3)n2)c1 (stereo unspecified) | -17.3
Cc1cc(C)cc(OCCN2CCn3c(C)nnc3C2)c1 | -9.08
COc1cc(CNC2CCc3nc(C)nn3C2)cc2c1OCCO2 (stereo unspecified) | -9.16
Cc1nccn1C1CCCN(C(=O)c2ccc(N(C)C)nc2)C1 (stereo unspecified) | -7.62
O=S(=O)(N(Cc1ccccn1)C1CC1)N1CCCC1c1ccco1 (stereo unspecified) | -3.73
Cc1cnn(CC2CCCCN2Cc2nnc(-c3ccco3)o2)c1 (stereo unspecified) | -10.4
COc1cc(S(=O)(=O)N2CCCc3ccccc32)cc(C(=O)O)c1OC | 1.8
Cc1cnn(CC2CCCCN2CCCS(N)(=O)=O)c1 (stereo unspecified) | 4.02

Structure (SMILES) | cytotoxicity at 10 µM [%]
CC(C)Oc1ncccc1CNC(=O)c1ccco1 | 1.32
CCN1CCN(C2CCN(Cc3nc4ccccc4o3)CC2)C1=O | 5.61
Cc1cnn(CCNCC(=O)NCC2(c3ccccc3)CCC2)c1 | 5.87
CC1c2ncc(COCc3ccccn3)n2CCN1C1CCCC1 (stereo unspecified) | 12.8
Cc1ccc2c(n1)N(CCn1cccn1)CCN(C(=O)NC1CC1)C2 | -4.58
CN(Cc1ccncc1)C1COC2(CCN(c3ncc(F)cn3)CC2)C1 (stereo unspecified) | 6.95
O=C([C@H]1CN(Cc2ccncc2)C[C@H]2OCC[C@@H]12)N1CCCCO1 | 9.01
CO[C@@H]1CCN(c2nnc(C)s2)C[C@@H]1Cc1ccccc1 | 10.5
Fc1cnc(N2CC[C@@H]3OC(COCc4cccnc4)CC[C@@H]32)nc1 (stereo partly specified) | 9.94
O=C(c1ccncc1)N1CCOC2(COCCN(c3cncnc3)C2)C1 (stereo unspecified) | 8.58
CC(C)N1[C@@H](C(=O)NCCN(C)C)C[C@H]2CN(c3ncccn3)C[C@H]21 | 8.73
Cc1cc(S(=O)(=O)NC(C)(C)CN)c(F)cc1F | 4.87
Cc1cc(F)c(S(=O)(=O)NCC(C)(C)N)cc1F | 6.65
Cc1noc(C)c1CN1CC[C@H]2OCC[C@@]2(C(=O)N2CCCO2)C1 | 1.59
COCC1CC2(CCN(CC3CC3)CC2)CN1Cc1csc(C)n1 (stereo unspecified) | 4.26
CN(C)C(=O)N1CCO[C@@H]2CC(COCc3cccnc3)C[C@H]21 (stereo partly specified) | 8.61
O=C(Nc1ccccc1)N1CCn2nnc(COc3cccnc3)c2C1 | -2.03
Cn1cccc1C(=O)N1CCC2(CCN(C(=O)c3cccnc3)C2)CC1 | -102
CCC1=N[C@@]2(CC[C@@H]3CN(Cc4ccccc4C)C[C@@H]32)C(=O)N1 | 8.4
